Test [1] concerns Plasmodium falciparum. Briefly: Antimalarial activity against Plasmodium falciparum Dd2 ring stage parasite assessed as decrease in parasite viability after 72 hrs by SYBR green 1 dye based assay. The class given is functional, organism-based. In outline:
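Ring-stage cultures at 1% hematocrit and 1% parasitemia grown 72 h at 37 °C under 5% CO2, 5% O2, 90% N2 with increasing drug concentrations. Viability read by SYBR Green I DNA quantitation. IC50 from nonlinear regression, mean of three independent determinations each in duplicate, ± SEM.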

The subject of test [2] is A2780. Briefly: Cytotoxicity against human A2780 cells assessed as inhibition of cell growth after 2 days by Alamar blue assay. Conditions: A2780, 48 h; call rule not given here. The class given is functional, cell-based.
Where [3] appears, read: Plasmodium falciparum, Dd2, 72 h, read-out: IC50.

We go through eight compounds from ChEMBL document CHEMBL4145568, “Antiplasmodial Diterpenoids and a Benzotropolone from Petradoria pumila” (J Nat Prod, 2018).

As usually defined, the IC50 is the concentration that inhibits the measured activity by half. With `C=C[C@](C)(O)[C@@H]1C[C@@H]2[C@@]3(C)C(=O)CCC(C)(C)[C@@H]3CC[C@@]2(C)O1`, the results for the IC50 in test [1] (setting [3]) and in test [2] were more than 20 µM and more than 50 µM, respectively.

`C=C[C@](C)(O)[C@@H]1C[C@@H]2[C@@]3(C)[C@@H](O)CCC(C)(C)[C@@H]3CC[C@@]2(C)O1`: the IC50 is more than 20 µM in test [1] (setting [3]) and more than 50 µM in test [2].

Turning to `COc1cc([C@@H]2Oc3c(OC)cc(/C=C/COC(C)=O)cc3[C@H]2COC(C)=O)ccc1O`, in test [1], the IC50 result is “Not Active”.

For `C=C[C@@](C)(OC(C)=O)[C@@H]1C[C@@H]2[C@@]3(C)C(=O)CCC(C)(C)[C@@H]3CC[C@@]2(C)O1`, the values for the IC50 entry in test [1] and in test [2] were “Not Active” and more than 50 µM, respectively.

In the case of `COc1cc([C@@H]2Oc3c(OC)cc(/C=C/COC(=O)CC(C)C)cc3[C@H]2COC(=O)CC(C)C)ccc1O`, the IC50 in test [1] (setting [3]) was more than 20 µM.

For `C=C[C@@](C)(OC(C)=O)[C@@H]1C[C@@H]2[C@@]3(C)[C@@H](O)CCC(C)(C)[C@@H]3CC[C@@]2(C)O1`, the IC50 in test [1] (setting [3]) was 7.3 µM; in test [2], more than 50 µM.

In the case of `COc1cc2c(C)cccc2ccc1=O`, the IC50 in test [1] (setting [3]) was more than 20 µM; in test [2], more than 50 µM.

Regarding `C[C@@H]1CC[C@H]2[C@@H](C)C(=O)O[C@@H]3O[C@@]4(C)CC[C@@H]1[C@]32OO4` [ARTEMISININ], the IC50 in test [1] (setting [3]) was found to be 0.0085 µM.
